The record followed here is ChEMBL document CHEMBL2086318, “Synthesis and in vitro antimycobacterial activity of 2-methoxybenzanilides and their thioxo analogues” (Eur J Med Chem, 2012).

Converted amounts (≈) assume the structure as drawn.

Format in all cases: functional
Experiment [1] has as its system Mycobacterium kansasii. As to the kind of experiment: Antimycobacterial activity against Mycobacterium kansasii My 6509/96 clinical isolate after 14 days by micromethod. To be noted: My 6509/96, 336 h.
Experiment [2] concerns Mycobacterium kansasii. Kind of experiment: Antimycobacterial activity against Mycobacterium kansasii My 235/80 after 21 days by micromethod. To be noted: My 235/80, 504 h.
The test system of experiment [3] is Mycobacterium tuberculosis. As to the kind of experiment: Antimycobacterial activity against Mycobacterium tuberculosis My 331/88 after 14 days by micromethod. Conditions: My 331/88, 336 h. In short, it runs like this: (§1)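 MIC by micromethod at 37 °C, read after 14 and 21 days. Inocula were M. tuberculosis My 331/88 at 10^-3 dilution and M. avium My 330/88 at 10^-5 dilution. Compounds added in DMSO across 1000, 500, 250, 125, 62.5, 32, 16, 8, 4, 2, 1 and 0.5; isoniazid standard in sterile water. MIC taken as the lowest concentration inhibiting growth.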

Experiment [4] deals with Mycobacterium kansasii. As to the kind of experiment: Antimycobacterial activity against Mycobacterium kansasii My 235/80 after 14 days by micromethod. Conditions: My 235/80, 336 h.
Experiment [5] has as its system Mycobacterium avium. As to the kind of experiment: Antimycobacterial activity against Mycobacterium avium My 330/88 after 14 days by micromethod. Conditions: My 330/88, 336 h.
For experiment [6], the system named is Mycobacterium kansasii. Kind of experiment: Antimycobacterial activity against Mycobacterium kansasii My 6509/96 clinical isolate after 7 days by micromethod. Conditions: My 6509/96, 168 h.
Experiment [7] has as its system Mycobacterium kansasii. Kind of experiment: Antimycobacterial activity against Mycobacterium kansasii My 235/80 after 7 days by micromethod. To be noted: My 235/80, 168 h.
For experiment [8], the system named is Mycobacterium tuberculosis. Kind of experiment: Antimycobacterial activity against Mycobacterium tuberculosis My 331/88 after 21 days by micromethod. To be noted: My 331/88, 504 h. An outline of the steps: as §1
In experiment [9] the test system is Mycobacterium kansasii. As to the kind of experiment: Antimycobacterial activity against Mycobacterium kansasii My 6509/96 clinical isolate after 21 days by micromethod. Conditions: My 6509/96, 504 h.
Experiment [10] concerns Mycobacterium avium. Kind of experiment: Antimycobacterial activity against Mycobacterium avium My 330/88 after 21 days by micromethod. To be noted: My 330/88, 504 h.

As for `COc1ccc(Cl)cc1C(=S)Nc1cccc(C(F)(F)F)c1`, the minimal inhibitory concentration (MIC) – broadly, the lowest concentration found to suppress growth – turned out to be 16 µM (≈ 5.53 µg/mL) against Mycobacterium kansasii [1]; 16 µM (≈ 5.53 µg/mL) in the experiment with Mycobacterium kansasii [2]; 16 µM (≈ 5.53 µg/mL) in experiment [3]; 16 µM (≈ 5.53 µg/mL) against Mycobacterium kansasii [4]; 32 µM (≈ 11.1 µg/mL) against Mycobacterium avium [5]; 8 µM (≈ 2.77 µg/mL) against Mycobacterium kansasii [6]. Besides, the MIC was determined as 8 µM (≈ 2.77 µg/mL) in the experiment on Mycobacterium kansasii [7], 16 µM (≈ 5.53 µg/mL) in experiment [8], 16 µM (≈ 5.53 µg/mL) against Mycobacterium kansasii [9] and 32 µM (≈ 11.1 µg/mL) against Mycobacterium avium [10].
Regarding `COc1ccc(Cl)cc1C(=S)Nc1ccc(C(F)(F)F)cc1`, the MIC against Mycobacterium kansasii [1] stood at 16 µM (≈ 5.53 µg/mL); in the experiment on Mycobacterium kansasii [2] it was 32 µM (≈ 11.1 µg/mL); in experiment [3], 16 µM (≈ 5.53 µg/mL); with Mycobacterium kansasii [4], 16 µM (≈ 5.53 µg/mL); in the experiment with Mycobacterium avium [5], 16 µM (≈ 5.53 µg/mL); in the experiment with Mycobacterium kansasii [6], 8 µM (≈ 2.77 µg/mL). Besides, the MIC with Mycobacterium kansasii [7] amounted to 8 µM (≈ 2.77 µg/mL); in experiment [8] it was 16 µM (≈ 5.53 µg/mL); against Mycobacterium kansasii [9] it was 16 µM (≈ 5.53 µg/mL); in the experiment with Mycobacterium avium [10], 16 µM (≈ 5.53 µg/mL).
For the compound `COc1ccc(Cl)cc1C(=O)Nc1ccc(Cl)cc1`, the MIC in the experiment with Mycobacterium kansasii [1] turned out to be 125 µM (≈ 37 µg/mL); with Mycobacterium kansasii [2], 250 µM (≈ 74 µg/mL); in [3], 62.5 µM (≈ 18.5 µg/mL); against Mycobacterium kansasii [4] it was 250 µM (≈ 74 µg/mL); in the experiment on Mycobacterium avium [5], 62.5 µM (≈ 18.5 µg/mL); against Mycobacterium kansasii [6] it was 62.5 µM (≈ 18.5 µg/mL). In addition, the MIC against Mycobacterium kansasii [7] was found to be 62.5 µM (≈ 18.5 µg/mL); in experiment [8], 62.5 µM (≈ 18.5 µg/mL); against Mycobacterium kansasii [9] it was 125 µM (≈ 37 µg/mL); in the experiment with Mycobacterium avium [10], 62.5 µM (≈ 18.5 µg/mL).
For `O=C(Nc1ccc(C(F)(F)F)cc1)c1cc(Cl)ccc1O`, the MIC is 1 µM (≈ 0.316 µg/mL) against Mycobacterium kansasii [2]; 2 µM (≈ 0.631 µg/mL) in [3]; 1 µM (≈ 0.316 µg/mL) with Mycobacterium kansasii [4]; 8 µM (≈ 2.53 µg/mL) in the experiment on Mycobacterium avium [5]; 2 µM (≈ 0.631 µg/mL) in experiment [8]; 8 µM (≈ 2.53 µg/mL) in the experiment with Mycobacterium avium [10].
Take `O=C(Nc1ccc(Br)cc1)c1cc(Cl)ccc1O`: the MIC in the experiment on Mycobacterium kansasii [2] was 4 µM (≈ 1.31 µg/mL); in experiment [3], 8 µM (≈ 2.61 µg/mL); with Mycobacterium kansasii [4], 4 µM (≈ 1.31 µg/mL); in the experiment on Mycobacterium avium [5], 8 µM (≈ 2.61 µg/mL); in experiment [8] it was 16 µM (≈ 5.23 µg/mL); against Mycobacterium avium [10], 8 µM (≈ 2.61 µg/mL).
For `O=C(Nc1ccc(Cl)cc1)c1ccc(Cl)cc1O`, the MIC in the experiment with Mycobacterium kansasii [2] turned out to be 8 µM (≈ 2.26 µg/mL); in experiment [3], 4 µM (≈ 1.13 µg/mL); with Mycobacterium kansasii [4], 4 µM (≈ 1.13 µg/mL); with Mycobacterium avium [5] it was 8 µM (≈ 2.26 µg/mL); in [8], 4 µM (≈ 1.13 µg/mL); with Mycobacterium avium [10], 8 µM (≈ 2.26 µg/mL).
In the case of `O=C(Nc1cccc(Cl)c1)c1ccc(Cl)cc1O`, the MIC amounted to 8 µM (≈ 2.26 µg/mL) with Mycobacterium kansasii [2]; 4 µM (≈ 1.13 µg/mL) in experiment [3]; 4 µM (≈ 1.13 µg/mL) in the experiment with Mycobacterium kansasii [4]; 16 µM (≈ 4.51 µg/mL) in the experiment with Mycobacterium avium [5]; 4 µM (≈ 1.13 µg/mL) in [8]; 16 µM (≈ 4.51 µg/mL) with Mycobacterium avium [10].
Consider `O=C(Nc1cccc(Cl)c1)c1cc(Cl)ccc1O`, for which the MIC against Mycobacterium kansasii [2] was 8 µM (≈ 2.26 µg/mL); in experiment [3], 4 µM (≈ 1.13 µg/mL); against Mycobacterium kansasii [4], 4 µM (≈ 1.13 µg/mL); in the experiment on Mycobacterium avium [5], 8 µM (≈ 2.26 µg/mL); in experiment [8] it was 8 µM (≈ 2.26 µg/mL); with Mycobacterium avium [10], 16 µM (≈ 4.51 µg/mL).
Consider `O=C(Nc1cccc([N+](=O)[O-])c1)c1cc(Cl)ccc1O`, for which the MIC in the experiment with Mycobacterium kansasii [2] worked out at 8 µM (≈ 2.34 µg/mL); in [3], 8 µM (≈ 2.34 µg/mL); in the experiment with Mycobacterium kansasii [4] it was 8 µM (≈ 2.34 µg/mL); in the experiment with Mycobacterium avium [5], 16 µM (≈ 4.68 µg/mL); in experiment [8] it was 8 µM (≈ 2.34 µg/mL); against Mycobacterium avium [10], 16 µM (≈ 4.68 µg/mL).
Consider `O=C(Nc1cccc([N+](=O)[O-])c1)c1ccc(Cl)cc1O`, for which the MIC came to 16 µM (≈ 4.68 µg/mL) in the experiment with Mycobacterium kansasii [2]; 8 µM (≈ 2.34 µg/mL) in experiment [3]; 16 µM (≈ 4.68 µg/mL) against Mycobacterium kansasii [4]; 16 µM (≈ 4.68 µg/mL) in the experiment on Mycobacterium avium [5]; 8 µM (≈ 2.34 µg/mL) in experiment [8]; 16 µM (≈ 4.68 µg/mL) against Mycobacterium avium [10].
As for `O=C(Nc1ccc(Cl)c(Cl)c1)c1cc(Cl)ccc1O`, the minimum inhibitory concentration (MIC) in the experiment with Mycobacterium kansasii [2] came to 4 µM (≈ 1.27 µg/mL); in experiment [3], 4 µM (≈ 1.27 µg/mL); against Mycobacterium kansasii [4], 4 µM (≈ 1.27 µg/mL); against Mycobacterium avium [5], 16 µM (≈ 5.07 µg/mL); in experiment [8], 8 µM (≈ 2.53 µg/mL); against Mycobacterium avium [10], 16 µM (≈ 5.07 µg/mL).
For `O=C(Nc1ccc(Br)cc1)c1ccc(Cl)cc1O`, the MIC stood at 4 µM (≈ 1.31 µg/mL) against Mycobacterium kansasii [2]; 4 µM (≈ 1.31 µg/mL) in [3]; 4 µM (≈ 1.31 µg/mL) in the experiment with Mycobacterium kansasii [4]; 16 µM (≈ 5.23 µg/mL) in the experiment on Mycobacterium avium [5]; 4 µM (≈ 1.31 µg/mL) in experiment [8]; 16 µM (≈ 5.23 µg/mL) against Mycobacterium avium [10].
As for `O=C(Nc1ccc(Cl)c(Cl)c1)c1ccc(Cl)cc1O`, the minimum inhibitory concentration (MIC) in the experiment with Mycobacterium kansasii [2] was found to be 8 µM (≈ 2.53 µg/mL); in [3] it was 4 µM (≈ 1.27 µg/mL); in the experiment on Mycobacterium kansasii [4] it was 8 µM (≈ 2.53 µg/mL); in the experiment with Mycobacterium avium [5], 16 µM (≈ 5.07 µg/mL); in [8] it was 4 µM (≈ 1.27 µg/mL); in the experiment on Mycobacterium avium [10] it was 16 µM (≈ 5.07 µg/mL).
